From ChEMBL document CHEMBL1255475, “Mutant prevention concentrations of four carbapenems against gram-negative rods” (2010)

Legend:
Assay type in all cases: functional
Conditions in all cases: read-out: IZ
Escherichia coli [1] = test: Antibacterial activity against beta-lactamase-positive ESBL-positive Escherichia coli assessed as […] in zone of inhibition at 30 ug by disk diffusion method
Summary of the method: (§1)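 ESBL screen of β-lactamase-positive enteric isolates by disk diffusion using cefotaxime and ceftazidime disks (30 μg each) alone.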

Klebsiella pneumoniae [2] = test: Antibacterial activity against beta-lactamase-positive ESBL-positive Klebsiella pneumoniae assessed as […] in zone of inhibition at 30 ug by disk diffusion method in presence of clavulanic acid
Summary of the method: (§2)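 ESBL confirmation by disk diffusion using cefotaxime and ceftazidime disks (30 μg each) combined with a 10 μg clavulanic acid disk, compared against the disks alone.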

Escherichia coli [3] = test: Antibacterial activity against beta-lactamase-positive ESBL-positive Escherichia coli assessed as […] in zone of inhibition at 30 ug by disk diffusion method in presence of clavulanic acid; summary of the method: as §2
Klebsiella pneumoniae [4] = test: Antibacterial activity against beta-lactamase-positive ESBL-positive sKlebsiella pneumoniae assessed as decrease in zone of inhibition at 30 ug by disk diffusion method; summary of the method: as §1

Measured: zone of inhibition at 30 µg/disc

O=C(O)[C@H]1/C(=C/CO)O[C@@H]2CC(=O)N21 [CLAVULANIC ACID]
≥ 5 mm: all assays above
